The list is not random: actives were taken first. Their share in the collection is about 4.3%.
ALR H2O2 inh: human ALR oxidase inhibition via reduced H2O2. purified ALR, DTT oxidation, H2O2 HRP-luminol luminescence. P55789. inhibition, % (no concentration beside the values). hit rate 3.8% among 290,000;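 active = mean replicate inhibition above about 79%, with every replicate also reaching it, limit read from the data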
Target sequence (P55789 whole entry, looked up): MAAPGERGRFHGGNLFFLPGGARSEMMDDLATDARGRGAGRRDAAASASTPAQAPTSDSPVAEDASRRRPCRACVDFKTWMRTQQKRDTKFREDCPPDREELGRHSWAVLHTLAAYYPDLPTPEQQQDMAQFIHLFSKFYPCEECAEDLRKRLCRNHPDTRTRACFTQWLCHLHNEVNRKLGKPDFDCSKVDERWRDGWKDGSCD
PREPL inh: human PREPL enzyme inhibition. Q4J6C6. hit rate 0.68% among 320,000. recombinant PREPL, fluorescence polarization activity-based probe. AID 2751. inhibition, % at 5.96 µM; in the data active = inhibition above about 43%;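 also: 0% = enzyme with DMSO and 100% = wells lacking enzyme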
UBC13 inh: blocks human UBC13 polyubiquitin chain formation; P61088; TR-FRET; inhibition, % at 20 µM; hit rate 0.47% among 330,000; AID 485273; in the data active = inhibition above about 45%, passing the limit was not always enough
Target sequence (P61088 whole entry, looked up): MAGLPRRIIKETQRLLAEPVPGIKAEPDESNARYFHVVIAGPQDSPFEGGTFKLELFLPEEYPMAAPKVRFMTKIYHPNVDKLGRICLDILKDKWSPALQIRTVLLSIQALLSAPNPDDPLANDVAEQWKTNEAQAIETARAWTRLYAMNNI
Rin1-Abl PPI inh: human Rin1-Abl interaction inhibition. P00519+Q13671. TR-FRET Rin1/Abl binding, biochemical. inhibition, % at 7.35 µM. hit rate 0.4% among 360,000. AID 588664; in the data active = inhibition above about 5%, passing the limit was not always enough
UBC9 SUMO inh: blocks human SUMOylation mediated by UBC9; AID 2006; P63279; HTRF SUMOylation assay, SAE1/SAE2 + UBC9, in vitro; hit rate 0.36% among 290,000; inhibition, % at 35 µM; in the data active = inhibition above about 50%, passing the limit was not always enough
RBBP9 inhibitor: human RBBP9 hydrolase inhibition; hit rate 0.2% among 220,000; AID 1515; O75884; recombinant RBBP9, FP-Rh probe fluorescence polarization; inhibition, % at 7.94 µM;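 active = inhibition above the campaign mean of all tested compounds plus 3 SD, cut at about 14% in these data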;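 also: plate controls were DMSO wells with RBBP9 for no effect and wells lacking RBBP9 protein for full effect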
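Test system: recombinant human RBBP9; Timing: 30 min then 45 min, 25 °C; Detection: fluorescence polarization; Control set: RBBP9 with DMSO as uninhibited control, no-protein wells as full inhibition; Compound dosing: one concentration, 7.94 µM nominal, 0.794% DMSO; Probe or stimulus: FP-Rh activity-based probe, 375 nM before mixing.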
The depositor's hits bear a star.

Results for Cn1cc(-c2cc(C(=O)O)on2)cn1 ?
ALR H2O2 inh: 4; PREPL inh: 0; UBC13 inh: -5; Rin1-Abl PPI inh: 1; UBC9 SUMO inh: -1; RBBP9 inhibitor: 10

What do the screens show for `CCCC(=O)C1=C(N(C)c2ccccc2)CC(C)(C)CC1=O`?
ALR H2O2 inh: -1; PREPL inh: -1; UBC13 inh: 0; Rin1-Abl PPI inh: 0; UBC9 SUMO inh: 1

Results for COc1ccc(N(C(=O)c2cnccn2)C(C(=O)NC2CCCCC2)c2ccccc2)cc1 (centres undefined) ?
ALR H2O2 inh: 6; PREPL inh: 7; UBC13 inh: 0; Rin1-Abl PPI inh: 4; UBC9 SUMO inh: -7

What do the screens show for `O=C(O)/C(=C\c1ccc(Cl)c([N+](=O)[O-])c1)c1ccc(S(=O)(=O)N2CCCC2)s1`?
ALR H2O2 inh: 1; PREPL inh: 2; UBC13 inh: -22; Rin1-Abl PPI inh: 3

Results for Cc1ccccc1CN1C2=NCCN2c2ccccc21 ?
ALR H2O2 inh: 99*; PREPL inh: 22; UBC13 inh: -14; Rin1-Abl PPI inh: 2; UBC9 SUMO inh: 6; RBBP9 inhibitor: -5

How did COc1cccc(C(C)(O)c2nc(-c3cccc(F)c3)cs2)c1 (centres undefined) do in these assays?
Rin1-Abl PPI inh: -3

What do the screens show for `COc1ccccc1NC(=O)CSc1nc(O)c(Cc2ccccc2)c(=O)[nH]1`?
ALR H2O2 inh: 88*; PREPL inh: 3; UBC13 inh: 2; Rin1-Abl PPI inh: -1; UBC9 SUMO inh: 18; RBBP9 inhibitor: 2

How did CCn1c(C)c(C(C)=O)c(N2CCN(c3ccccc3)CC2)nc1=S do in these assays?
ALR H2O2 inh: 97*; PREPL inh: 15; UBC13 inh: -11; Rin1-Abl PPI inh: -2; UBC9 SUMO inh: 24; RBBP9 inhibitor: 14

What do the screens show for `O=C(CN1CCCc2ccccc21)NCCc1ccc(F)cc1`?
ALR H2O2 inh: 108*; PREPL inh: 2; UBC13 inh: 18; Rin1-Abl PPI inh: -6; UBC9 SUMO inh: 8; RBBP9 inhibitor: 7

What do the screens show for `COCc1ccc(C(=O)N2CCCC(Nc3ccc4c(c3)OCCO4)C2)o1` (centres undefined)?
ALR H2O2 inh: 99*; PREPL inh: 3; UBC13 inh: -2; Rin1-Abl PPI inh: -2; UBC9 SUMO inh: 5

How did O=C(CCNc1cccc(Cl)c1)c1ccco1 do in these assays?
ALR H2O2 inh: 97*; PREPL inh: 18; UBC13 inh: 2; Rin1-Abl PPI inh: 1; UBC9 SUMO inh: -12; RBBP9 inhibitor: 0

What do the screens show for `COc1ccc(OC)c(S(=O)(=O)N2CCCC(C(=O)NCc3cccnc3)C2)c1` (centres undefined)?
ALR H2O2 inh: -3; PREPL inh: 8; UBC13 inh: 2; Rin1-Abl PPI inh: -1; UBC9 SUMO inh: 13

How did O=c1c(/C=N/OCc2ccc(Cl)cc2Cl)c[nH]n1-c1cccc(Cl)n1 do in these assays?
ALR H2O2 inh: 98*; PREPL inh: 0; UBC13 inh: -21; Rin1-Abl PPI inh: 3; UBC9 SUMO inh: -68; RBBP9 inhibitor: -3

How did COC(=O)c1cc(C(=O)OCC(=O)N(C)c2ccccc2)cc([N+](=O)[O-])c1 do in these assays?
ALR H2O2 inh: -8; PREPL inh: -1; UBC13 inh: 4; Rin1-Abl PPI inh: 3; UBC9 SUMO inh: 13

What do the screens show for `Cc1cnc(NC(=O)[C@H](C)N2C(=O)C3CCCCC3C2=O)s1` (some centres undefined)?
ALR H2O2 inh: -4; PREPL inh: 16; UBC13 inh: -7; Rin1-Abl PPI inh: 2; UBC9 SUMO inh: -4; RBBP9 inhibitor: -10

What do the screens show for `CCOc1ccccc1/C=C/c1onc(C)c1S(=O)(=O)N1CCC(C(=O)N(CC)CC)CC1`?
ALR H2O2 inh: 0; PREPL inh: 11; UBC13 inh: -2; Rin1-Abl PPI inh: -1; UBC9 SUMO inh: -15

Results for Cc1c(NC(=O)c2ccccc2)c(=O)n(-c2ccccc2)n1C ?
ALR H2O2 inh: 0; PREPL inh: 2; UBC13 inh: 4; Rin1-Abl PPI inh: -3; UBC9 SUMO inh: 13; RBBP9 inhibitor: 5

How did CCOC(=O)c1cc(C#N)c(SCC(=O)OC)[nH]c1=O do in these assays?
ALR H2O2 inh: 99*; PREPL inh: 6; UBC13 inh: 0; Rin1-Abl PPI inh: -6; UBC9 SUMO inh: 23; RBBP9 inhibitor: 8

Results for C=C1CCCC2OC(CC3=CC4/C(C)=C/CC(C)CC(/C=C(\C)C(O)C5CC(O)C(O)C(CCC(O)/C=C/C(C)=C/CCC6=NCCC(C3)C64C)O5)OC(=O)CC3OC(C(O)C1)C(O)C3O)CC(O)C2O (centres undefined) ?
Rin1-Abl PPI inh: 1

How did CC1(C)CC(=O)c2cn3nc(C(F)(F)F)nc3nc2C1 do in these assays?
ALR H2O2 inh: 4; PREPL inh: 3; UBC13 inh: -2; Rin1-Abl PPI inh: 2; UBC9 SUMO inh: -2; RBBP9 inhibitor: 0

High-throughput results from PubChem BioAssay.
